Data taken from ChEMBL document CHEMBL1121767, “Synthesis and in vitro antimicrobial property of o-carborane derivatives” (1981).
Converted amounts (≈) assume the structure as drawn.

How the values were obtained:
Aspergillus fumigatus = experiment: In vitro antifungal activity against Aspergillus fumigatus; type: functional
Outline: (§1)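 Clinical isolates kept on Sabouraud's dextrose agar at 28 °C. Inocula at 1 × 10^5 CFU/mL: C. albicans yeast cells grown 48 h in Sabouraud's dextrose broth; A. fumigatus and T. asteroides conidia grown 14 days in that broth with 0.1% Tween 80. Microtiter twofold dilution in Sabouraud's dextrose broth, 100 to […] µg/mL, methanol ≤2%. Sealed, 37 °C, 48 h. MIC is the lowest concentration without visible growth.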

Candida albicans = experiment: In vitro antifungal activity against Candida albicans; type: functional; outline: as §1
Trichophyton benhamiae = experiment: In vitro antifungal activity against Trichophyton asteroides; type: functional, tricophyton asteroides; outline: as §1

SMILES	MIC (Aspergillus fumigatus) [µg/mL]	MIC (Candida albicans) [µg/mL]	MIC (Trichophyton benhamiae) [µg/mL]
C[C@@H]1[C@H](O)[C@@H](C)/C=C/C=C/C=C/C=C/C=C/C=C/C=C/[C@H](O[C@@H]2O[C@H](C)[C@@H](O)[C@H](N)[C@@H]2O)C[C@@H]2O[C@](O)(C[C@@H](O)C[C@@H](O)[C@H](O)CC[C@@H](O)C[C@@H](O)CC(=O)O[C@H]1C)C[C@H](O)[C@H]2C(=O)O [AMPHOTERICIN B]	3.1 (≈ 3.35 µM)	1.6 (≈ 1.73 µM)	3.1 (≈ 3.35 µM)
Clc1ccccc1C(c1ccccc1)(c1ccccc1)n1ccnc1 [CLOTRIMAZOLE]	3.1 (≈ 8.99 µM)	3.1 (≈ 8.99 µM)	< 0.1
